Activity data for four compounds are collected here from ChEMBL document CHEMBL1154894, “Paltolides A--C, anabaenopeptin-type peptides from the palau sponge Theonella swinhoei” (J Nat Prod, 2010).

Calls of active or inactive are those of the source. The rule behind the calls is not given here. Numbered stars: 1 amine (or outer) side, 2 acyl side, 3 side chain; on linkers, the order of the positions; unused ones are H or OH. Bridge positions count the residues as written; N and C are the ends. Square brackets hold non-standard residues; d marks the D form. Peptide text beside a SMILES is read from it. X1 = O=C([C@H](Cc1c[nH]c2cc(Cl)c(O)cc12)N[*:1])[*:2]; NMeL = CN[C@@H](CC(C)C)C(=O)O; CO = O=C([*:1])[*:2]

One data set has as its system TZM. The experiment in a line: Cytotoxicity against human TZM-bl cells assessed as cell viability up to 100 ug/ml after 72 hrs by MTT assay. In kind it is functional, cell-based. In outline: (§1)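 MTT viability kit assay. Cells seeded at 2 × 10^4 per well and left to adhere 18 h. Exposed to compound for 24 h, then medium replaced or diluted 3-fold with fresh growth medium. Incubated a further 48 h before MTT read-out at A570. At least two separate experiments, each in duplicate.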

Data set [1] can be described thus: Cytotoxicity against african green monkey BSC1 cells assessed as cell viability up to 100 ug/ml after 72 hrs by MTT assay. The data set is classed as cell-based. Particulars: chlorocebus aethiops, bsc-1, 72 h. In a few lines:
as §1
(Formazan colour is commonly taken as a measure of viable cells.)

Data set [2] has as its system Human immunodeficiency virus 1. The experiment in a line: Antiviral activity against HIV1 expressing SF162 envelope assessed as inhibition of viral entry in human TZM-bl cells up to 100 ug/ml after 48 hrs by luciferase reporter gene assay. The data set is classed as functional, organism-based. In outline:
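Single-round HIV-1 neutralization in TZM-BL cells using virus pseudotyped with SF162 Envelope, under previously published conditions. At least two separate experiments, each run in duplicate.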
For orientation: Reporter assays use an easily measured gene product as a stand-in for the process of interest.

The next data set has as its system HCT-116. The experiment in a line: Cytotoxicity against human HCT116 cells assessed as cell viability up to 100 ug/ml after 72 hrs by MTT assay. In kind it is functional, cell-based. In a few lines:
as §1

For `CC(C)C[C@@H]1NC(=O)[C@H](C)NC(=O)[C@H](NC(=O)N[C@@H](CCCNC(=N)N)C(=O)O)CCCCNC(=O)[C@H](Cc2c[nH]c3cc(Cl)c(O)cc23)NC(=O)[C@H](CC(C)C)N(C)C1=O` ({Arg-CO}-[dK]AL[NMeL][X1]; lactam 1-C), the result (in the data set with TZM; in data set [2]; with HCT-116) was inactive. In addition, the Activity entry in data set [1] is “Not Active”.
As to `CC(C)C[C@@H]1NC(=O)[C@H](C)NC(=O)[C@H](NC(=O)N[C@@H](CCCNC(=N)N)C(=O)O)CCCCNC(=O)[C@H](Cc2c[nH]c3ccccc23)NC(=O)[C@H](CC(C)C)NC1=O` [PALTOLIDE A], the outcome (with TZM; in data set [2]; with HCT-116) was inactive. For the same compound, the Activity entry in data set [1] is given as “Not Active”.
Consider `CC(C)C[C@@H]1NC(=O)[C@H](C)NC(=O)[C@H](NC(=O)N[C@@H](CCCNC(=N)N)C(=O)O)CCCCNC(=O)[C@H](Cc2c[nH]c3ccc(O)cc23)NC(=O)[C@H](CC(C)C)N(C)C1=O` [PALTOLIDE B], for which the outcome (in the data set with TZM; in data set [2]; in the data set with HCT-116) was inactive. Further, the Activity entry in data set [1] is “Not Active”.
Take `CC(C)C[C@@H]1NC(=O)[C@H](C)NC(=O)[C@H](NC(=O)N[C@@H](CCCNC(=N)N)C(=O)O)CCCCNC(=O)[C@H](Cc2c[nH]c3cc(Br)ccc23)NC(=O)[C@H](CC(C)C)N(C)C1=O` [PALTOLIDE C]: the result (with TZM; in data set [2]; in the data set on HCT-116) was inactive. Also, in data set [1], the Activity result is reported as “Not Active”.
